Results: ChEMBL document CHEMBL1156410, “Design and synthesis of a combinatorial chemistry library of 7-acyl, 10-acyl, and 7,10-diacyl analogues of paclitaxel (taxol) using solid phase synthesis” (J Nat Prod, 2002)
Converted amounts (≈) assume the structure as drawn.

How the values were obtained:
[1] = Induction of tubulin polymerization at 1 uM by DAPI fluorescence method relative to control
How it was run: (§1)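 Microplate assay in PMEG buffer (100 mM PIPES, 1 mM MgSO₄, 2 mM EGTA, 0.1 mM GTP, pH 6.9) containing ligand; DAPI final 10 µM, tubulin final 5 µM. Fluorescence followed at 37 °C, excitation 360/40 nm, emission 460/40 nm. Change in fluorescence normalized to the curve of 10 µM paclitaxel standard. Samples in duplicate, triplicate or quadruplicate; concentrations over 2 orders of magnitude tested.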

[2] = Induction of tubulin polymerization at 10 uM by DAPI fluorescence method relative to control; how it was run: as §1
[3] = Induction of tubulin polymerization at 0.1 uM by DAPI fluorescence method relative to control; how it was run: as §1
[4] = Induction of tubulin polymerization by DAPI fluorescence method; settings: read-out: I50; how it was run: as §1
[5] = system: A2780; assay: Cytotoxicity against human A2780 cells; format: functional, cell-based

With `CCC(=O)O[C@H]1C(=O)[C@]2(C)[C@@H](OC(=O)C=C(C)C)C[C@H]3OC[C@@]3(OC(C)=O)[C@H]2[C@H](OC(=O)c2ccccc2)[C@]2(O)C[C@H](OC(=O)[C@H](O)[C@@H](NC(=O)c3ccccc3)c3ccccc3)C(C)=C1C2(C)C` the Activity [1] was 51%, the Activity [2] was 120% and the Activity [3] was 20%.
With `CC(=O)O[C@@]12CO[C@@H]1C[C@H](OC(=O)CCl)[C@@]1(C)C(=O)[C@H](OC(=O)OCc3ccccc3)C3=C(C)[C@@H](OC(=O)[C@H](O)[C@@H](NC(=O)c4ccccc4)c4ccccc4)C[C@@](O)([C@@H](OC(=O)c4ccccc4)[C@H]21)C3(C)C` the Activity [1] was 20%, the Activity [2] was 48% and the Activity [3] was 0%.
`CCCCC(=O)O[C@H]1C[C@H]2OC[C@@]2(OC(C)=O)[C@H]2[C@H](OC(=O)c3ccccc3)[C@]3(O)C[C@H](OC(=O)[C@H](O)[C@@H](NC(=O)c4ccccc4)c4ccccc4)C(C)=C([C@@H](OC(=O)CC)C(=O)[C@]12C)C3(C)C` gave an Activity [1] of 51%, an Activity [2] of 102% and an Activity [3] of 10%.
Molecule `CCC(=O)O[C@H]1C(=O)[C@]2(C)[C@@H](OC(=O)C3CC3)C[C@H]3OC[C@@]3(OC(C)=O)[C@H]2[C@H](OC(=O)c2ccccc2)[C@]2(O)C[C@H](OC(=O)[C@H](O)[C@@H](NC(=O)c3ccccc3)c3ccccc3)C(C)=C1C2(C)C` has an Activity [1] of 62%, an Activity [2] of 113% and an Activity [3] of 6%.
For `CC(=O)O[C@@]12CO[C@@H]1C[C@H](OC(=O)CN1Cc3ccccc3C1)[C@@]1(C)C(=O)[C@H](O)C3=C(C)[C@@H](OC(=O)[C@H](O)[C@@H](NC(=O)c4ccccc4)c4ccccc4)C[C@@](O)([C@@H](OC(=O)c4ccccc4)[C@H]21)C3(C)C`, the IC50 [4] was 2040 nM.
In the case of `CCC(=O)O[C@H]1C(=O)[C@]2(C)[C@@H](OC(=O)CC)C[C@H]3OC[C@@]3(OC(C)=O)[C@H]2[C@H](OC(=O)c2ccccc2)[C@]2(O)C[C@H](OC(=O)[C@H](O)[C@@H](NC(=O)c3ccccc3)c3ccccc3)C(C)=C1C2(C)C`, the Activity [1] is reported as 37%, the Activity [2] is reported as 111% and the Activity [3] is reported as 5%.
`CCC(=O)O[C@H]1C(=O)[C@]2(C)[C@@H](OC(=O)CCl)C[C@H]3OC[C@@]3(OC(C)=O)[C@H]2[C@H](OC(=O)c2ccccc2)[C@]2(O)C[C@H](OC(=O)[C@H](O)[C@@H](NC(=O)c3ccccc3)c3ccccc3)C(C)=C1C2(C)C` showed an Activity [1] of 72%, an Activity [2] of 114% and an Activity [3] of 20%.
Molecule `CC(=O)O[C@@]12CO[C@@H]1C[C@H](OC(=O)CN1CCNCC1)[C@@]1(C)C(=O)[C@H](O)C3=C(C)[C@@H](OC(=O)[C@H](O)[C@@H](NC(=O)c4ccccc4)c4ccccc4)C[C@@](O)([C@@H](OC(=O)c4ccccc4)[C@H]21)C3(C)C` has an IC50 [5] of 0.86 µg/mL (≈ 0.917 µM).
In the case of `CC(=O)O[C@@]12CO[C@@H]1C[C@H](O)[C@@]1(C)C(=O)[C@H](OC(=O)OCc3ccccc3)C3=C(C)[C@@H](OC(=O)[C@H](O)[C@@H](NC(=O)c4ccccc4)c4ccccc4)C[C@@](O)([C@@H](OC(=O)c4ccccc4)[C@H]21)C3(C)C`, the Activity [1] is reported as 83%, the Activity [2] is reported as 115% and the Activity [3] is reported as 34%.
With `CC(=O)O[C@@]12CO[C@@H]1C[C@H](OC(=O)CCl)[C@@]1(C)C(=O)[C@H](OC(=O)c3ccccc3)C3=C(C)[C@@H](OC(=O)[C@H](O)[C@@H](NC(=O)c4ccccc4)c4ccccc4)C[C@@](O)([C@@H](OC(=O)c4ccccc4)[C@H]21)C3(C)C` the Activity [1] was 56%, the Activity [2] was 92% and the Activity [3] was 29%.
Work on `CC(=O)O[C@@]12CO[C@@H]1C[C@H](OC(=O)C=C(C)C)[C@@]1(C)C(=O)[C@H](OC(=O)OCc3ccccc3)C3=C(C)[C@@H](OC(=O)[C@H](O)[C@@H](NC(=O)c4ccccc4)c4ccccc4)C[C@@](O)([C@@H](OC(=O)c4ccccc4)[C@H]21)C3(C)C` yielded an Activity [1] of 39%, an Activity [2] of 43% and an Activity [3] of 10%.
Molecule `C/C=C/C(=O)O[C@H]1C(=O)[C@]2(C)[C@@H](OC(=O)CCl)C[C@H]3OC[C@@]3(OC(C)=O)[C@H]2[C@H](OC(=O)c2ccccc2)[C@]2(O)C[C@H](OC(=O)[C@H](O)[C@@H](NC(=O)c3ccccc3)c3ccccc3)C(C)=C1C2(C)C` has an Activity [1] of 66%, an Activity [2] of 116% and an Activity [3] of 29%.
In the case of `CC(=O)O[C@@]12CO[C@@H]1C[C@H](OC(=O)CN1CCN(c3ccc(C(C)=O)cc3)CC1)[C@@]1(C)C(=O)[C@H](O)C3=C(C)[C@@H](OC(=O)[C@H](O)[C@@H](NC(=O)c4ccccc4)c4ccccc4)C[C@@](O)([C@@H](OC(=O)c4ccccc4)[C@H]21)C3(C)C`, the IC50 [5] is reported as 0.9 µg/mL (≈ 0.852 µM) and the IC50 [4] is reported as 4340 nM.
With `CCC(=O)O[C@H]1C[C@H]2OC[C@@]2(OC(C)=O)[C@H]2[C@H](OC(=O)c3ccccc3)[C@]3(O)C[C@H](OC(=O)[C@H](O)[C@@H](NC(=O)c4ccccc4)c4ccccc4)C(C)=C([C@@H](OC(=O)OCc4ccccc4)C(=O)[C@]12C)C3(C)C` the Activity [1] was 3%, the Activity [2] was 24% and the Activity [3] was 0%.
For `COc1cccc(C(=O)O[C@H]2C[C@H]3OC[C@@]3(OC(C)=O)[C@H]3[C@H](OC(=O)c4ccccc4)[C@]4(O)C[C@H](OC(=O)[C@H](O)[C@@H](NC(=O)c5ccccc5)c5ccccc5)C(C)=C([C@@H](OC(=O)c5ccccc5)C(=O)[C@]23C)C4(C)C)c1`, the Activity [1] was 52%, the Activity [2] was 78% and the Activity [3] was 22%.
`C/C=C/C(=O)O[C@H]1C(=O)[C@]2(C)[C@@H](OC(=O)c3ccccc3)C[C@H]3OC[C@@]3(OC(C)=O)[C@H]2[C@H](OC(=O)c2ccccc2)[C@]2(O)C[C@H](OC(=O)[C@H](O)[C@@H](NC(=O)c3ccccc3)c3ccccc3)C(C)=C1C2(C)C` gave an Activity [1] of 66%, an Activity [2] of 81% and an Activity [3] of 33%.
`C/C=C/C(=O)O[C@H]1C(=O)[C@]2(C)[C@@H](OC(=O)C3CC3)C[C@H]3OC[C@@]3(OC(C)=O)[C@H]2[C@H](OC(=O)c2ccccc2)[C@]2(O)C[C@H](OC(=O)[C@H](O)[C@@H](NC(=O)c3ccccc3)c3ccccc3)C(C)=C1C2(C)C` gave an Activity [1] of 41%, an Activity [2] of 109% and an Activity [3] of 27%.
Molecule `CC(=O)O[C@@]12CO[C@@H]1C[C@H](OC(=O)CN1CCCCC1)[C@@]1(C)C(=O)[C@H](O)C3=C(C)[C@@H](OC(=O)[C@H](O)[C@@H](NC(=O)c4ccccc4)c4ccccc4)C[C@@](O)([C@@H](OC(=O)c4ccccc4)[C@H]21)C3(C)C` has an IC50 [5] of 0.18 µg/mL (≈ 0.192 µM) and an IC50 [4] of 1020 nM.
`CC(=O)O[C@@]12CO[C@@H]1C[C@H](O)[C@@]1(C)C(=O)[C@H](OC(=O)c3ccccc3)C3=C(C)[C@@H](OC(=O)[C@H](O)[C@@H](NC(=O)c4ccccc4)c4ccccc4)C[C@@](O)([C@@H](OC(=O)c4ccccc4)[C@H]21)C3(C)C` showed an Activity [1] of 78%, an Activity [2] of 113% and an Activity [3] of 46%.
With `CCC(=O)O[C@H]1C(=O)[C@@]2(C)[C@H]([C@H](OC(=O)c3ccccc3)[C@]3(O)C[C@H](OC(=O)[C@H](O)[C@@H](NC(=O)c4ccccc4)c4ccccc4)C(C)=C1C3(C)C)[C@]1(OC(C)=O)CO[C@@H]1C[C@@H]2O` the Activity [1] was 54%, the Activity [2] was 114% and the Activity [3] was 13%.
For `C/C=C/C(=O)O[C@H]1C(=O)[C@@]2(C)[C@H]([C@H](OC(=O)c3ccccc3)[C@]3(O)C[C@H](OC(=O)[C@H](O)[C@@H](NC(=O)c4ccccc4)c4ccccc4)C(C)=C1C3(C)C)[C@]1(OC(C)=O)CO[C@@H]1C[C@@H]2O`, the Activity [1] was 80%, the Activity [2] was 117% and the Activity [3] was 26%.
In the case of `CCC(=O)O[C@H]1C(=O)[C@]2(C)[C@@H](OC(C)=O)C[C@H]3OC[C@@]3(OC(C)=O)[C@H]2[C@H](OC(=O)c2ccccc2)[C@]2(O)C[C@H](OC(=O)[C@H](O)[C@@H](NC(=O)c3ccccc3)c3ccccc3)C(C)=C1C2(C)C`, the Activity [1] is reported as 44%, the Activity [2] is reported as 111% and the Activity [3] is reported as 5%.
`CC(=O)O[C@@]12CO[C@@H]1C[C@H](OC(=O)C1CC1)[C@@]1(C)C(=O)[C@H](OC(=O)c3ccccc3)C3=C(C)[C@@H](OC(=O)[C@H](O)[C@@H](NC(=O)c4ccccc4)c4ccccc4)C[C@@](O)([C@@H](OC(=O)c4ccccc4)[C@H]21)C3(C)C` gave an Activity [1] of 61%, an Activity [2] of 91% and an Activity [3] of 30%.
`CC(=O)O[C@@]12CO[C@@H]1C[C@H](OC(=O)CN1CCN(C)CC1)[C@@]1(C)C(=O)[C@H](O)C3=C(C)[C@@H](OC(=O)[C@H](O)[C@@H](NC(=O)c4ccccc4)c4ccccc4)C[C@@](O)([C@@H](OC(=O)c4ccccc4)[C@H]21)C3(C)C` gave an IC50 [5] of 0.67 µg/mL (≈ 0.704 µM) and an IC50 [4] of 590 nM.
`CCC(=O)O[C@H]1C(=O)[C@]2(C)[C@@H](OC(=O)c3ccccc3)C[C@H]3OC[C@@]3(OC(C)=O)[C@H]2[C@H](OC(=O)c2ccccc2)[C@]2(O)C[C@H](OC(=O)[C@H](O)[C@@H](NC(=O)c3ccccc3)c3ccccc3)C(C)=C1C2(C)C` showed an Activity [1] of 33%, an Activity [2] of 97% and an Activity [3] of 0%.
With `CC(=O)O[C@@]12CO[C@@H]1C[C@H](OC(=O)c1ccccc1)[C@@]1(C)C(=O)[C@H](OC(=O)OCc3ccccc3)C3=C(C)[C@@H](OC(=O)[C@H](O)[C@@H](NC(=O)c4ccccc4)c4ccccc4)C[C@@](O)([C@@H](OC(=O)c4ccccc4)[C@H]21)C3(C)C` the Activity [1] was 32%, the Activity [2] was 33% and the Activity [3] was 10%.
With `CC(=O)O[C@@]12CO[C@@H]1C[C@H](OC(=O)CN1CCOCC1)[C@@]1(C)C(=O)[C@H](O)C3=C(C)[C@@H](OC(=O)[C@H](O)[C@@H](NC(=O)c4ccccc4)c4ccccc4)C[C@@](O)([C@@H](OC(=O)c4ccccc4)[C@H]21)C3(C)C` the IC50 [5] was 0.2 µg/mL (≈ 0.213 µM) and the IC50 [4] was 1300 nM.
`CC(=O)O[C@@]12CO[C@@H]1C[C@H](OC(=O)C1CC1)[C@@]1(C)C(=O)[C@H](OC(=O)OCc3ccccc3)C3=C(C)[C@@H](OC(=O)[C@H](O)[C@@H](NC(=O)c4ccccc4)c4ccccc4)C[C@@](O)([C@@H](OC(=O)c4ccccc4)[C@H]21)C3(C)C` showed an Activity [1] of 26%, an Activity [2] of 53% and an Activity [3] of 10%.
`CCCC(=O)O[C@H]1C[C@H]2OC[C@@]2(OC(C)=O)[C@H]2[C@H](OC(=O)c3ccccc3)[C@]3(O)C[C@H](OC(=O)[C@H](O)[C@@H](NC(=O)c4ccccc4)c4ccccc4)C(C)=C([C@@H](OC(=O)CC)C(=O)[C@]12C)C3(C)C` showed an Activity [1] of 52%, an Activity [2] of 123% and an Activity [3] of 4%.
